Laboratory results: ChEMBL document CHEMBL4028917, “(+)-Methyl (1R,2S)-2-{[4-(4-Chlorophenyl)-4-hydroxypiperidin-1-yl]methyl}-1-phenylcyclopropanecarboxylate [(+)-MR200] Derivatives as Potent and Selective Sigma Receptor Ligands: Stereochemistry and Pharmacological Properties” (J Med Chem, 2018)
Values after ≈ are worked out from the molar mass of the structure shown. Active and inactive are the calls of the source. The rule behind the calls is not given here.

Assays:
Cavia porcellus = organism: Cavia porcellus; assay: Selectivity index, ratio of Ki for sigma2 receptor in guinea pig brain membrane […]; format: cell membranes
[1] = target: Sigma non-opioid intracellular receptor 1 (Cavia porcellus, UniProt Q60492); assay: Displacement of [3H]-(+)-pentazocine from sigma1 receptor in guinea pig brain membrane after 150 mins by liquid scintillation counting method; format: cell membranes
[2] = Displacement of [3H]-(+)-DTG from sigma2 receptor in guinea pig brain membrane after 120 mins by liquid scintillation counting method; format: cell membranes, Cavia porcellus
D(2) dopamine receptor = D(2) dopamine receptor (Rattus norvegicus, UniProt P61169); assay: Displacement of [3H]-spiperone from dopamine D2 receptor in rat strriatum after 15 mins by liquid scintillation counting method
D(1A) dopamine receptor = D(1A) dopamine receptor (Rattus norvegicus, UniProt P18901); assay: Binding affinity to dopamine D1 receptor in rat striatum by liquid scintillation counting method
[3] = Enzymatic stability of the compound in human plasma assessed as half life; format: ADME, cell-free
Method in brief: (§1)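 Hydrolysis was followed at 37 °C in rat, mouse or human plasma. Half-life (h) and observed rate constant (h⁻¹) were derived; means ± SD of three experiments.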

[4] = Aqueous solubility of the compound; format: physicochemical
Method in brief: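 Water solubility (mg/mL) was measured experimentally; mean ± SD of three experiments.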

[5] = target: D(3) dopamine receptor (Rattus norvegicus) (UniProt P19020); assay: Binding affinity to dopamine D3 receptor in rat olfactory tubercle by liquid scintillation counting method
Homo sapiens = organism: Homo sapiens; assay: Binding affinity to dopamine D4.2 receptor (unknown origin) by liquid scintillation counting method
[6] = Chemical stability of the compound at pH 7.4 assessed as half life; format: physicochemical; conditions: buffer
Method in brief: (§2)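 Chemical stability was tested in vitro at 37 °C in aqueous buffer at pH 1.3 (non-enzymatic simulated gastric fluid) or pH 7.4. Half-life and k_obs were reported; means ± SD of three experiments.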

[7] = Enzymatic stability of the compound in rat plasma assessed as half life; format: ADME, cell-free; method in brief: as §1
Plasma [8] = assay: Enzymatic stability of the compound in human plasma assessed observed rate constant; format: ADME, cell-free; method in brief: as §1
[9] = Enzymatic stability of the compound in mouse plasma assessed as half life; format: ADME, cell-free; method in brief: as §1
Plasma [10] = assay: Enzymatic stability of the compound in rat plasma assessed observed rate constant; format: ADME, cell-free; method in brief: as §1
Mus musculus [11] = assay: Antinociceptive activity in CD1 mouse model of mechanical nociception assessed as increase in morphine-induced struggle response latency at 16 to 32 mg/kg, sc administered 30 mins before behavioral evaluation by paw pressure test; format: functional, organism-based
Method in brief: (§3)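 Female CD1 mice (25–30 g) in the paw pressure test. A 450 g blunt cone was pressed on the dorsal hindpaw until a struggle response, and latency (s) was recorded. Each hindpaw was tested twice, alternately, 1 min apart. Morphine (4 mg/kg) or HPMC vehicle was given s.c. 30 min before testing. Test drugs were given s.c. in HPMC 5 min before morphine. Mean ± SEM, 6–8 animals; one-way ANOVA with Bonferroni.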

[12] = target: T1, 5-hydroxytryptamine receptor 3A (Rattus norvegicus) (UniProt P35563); assay: Binding affinity to 5-HT3 receptor in rat cortex by liquid scintillation counting method
T1 sequence (whole entry): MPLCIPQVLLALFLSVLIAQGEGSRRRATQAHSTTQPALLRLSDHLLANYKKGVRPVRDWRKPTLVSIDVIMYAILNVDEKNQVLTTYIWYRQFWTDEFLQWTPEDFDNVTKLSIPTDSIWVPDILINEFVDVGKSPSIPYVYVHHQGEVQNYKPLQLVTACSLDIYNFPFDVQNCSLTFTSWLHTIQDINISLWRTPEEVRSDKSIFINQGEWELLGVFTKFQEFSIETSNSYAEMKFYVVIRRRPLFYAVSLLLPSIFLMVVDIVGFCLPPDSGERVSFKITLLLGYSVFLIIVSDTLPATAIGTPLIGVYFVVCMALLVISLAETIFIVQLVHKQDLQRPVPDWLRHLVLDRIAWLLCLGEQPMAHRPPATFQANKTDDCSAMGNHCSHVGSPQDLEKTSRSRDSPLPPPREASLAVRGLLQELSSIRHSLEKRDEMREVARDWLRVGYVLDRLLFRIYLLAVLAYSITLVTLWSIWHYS

[13] = target: 5-hydroxytryptamine receptor 2A (Rattus norvegicus) (UniProt P14842); assay: Binding affinity to 5-HT2A receptor in rat cortex by liquid scintillation counting method
[14] = Chemical stability of the compound at pH 1.3 assessed as half life; format: physicochemical; conditions: buffer; method in brief: as §2
Mus musculus [15] = assay: Reversal of 8 mg/kg, sc BD-1063-induced potentiation of morphine-induced antinociceptive activity in CD1 mouse model of mechanical nociception by measuring struggle response latency at 32 mg/kg, sc administered 30 mins before behavioral evaluation by paw pressure test; format: functional, organism-based; method in brief: as §3
[16] = Chemical stability at pH 7.4 assessed as observed rate constant; format: physicochemical; conditions: buffer; method in brief: as §2
[17] = Chemical stability at pH 1.3 assessed as observed rate constant; format: physicochemical; conditions: buffer; method in brief: as §2
[18] = target: Adrenergic receptor alpha-1 (Rattus norvegicus) (UniProt P15823+P23944+P43140); assay: Binding affinity to adrenergic alpha1 receptor in rat cortex by liquid scintillation counting method
Plasma [19] = assay: Enzymatic stability of the compound in mouse plasma assessed observed rate constant; format: ADME, cell-free; method in brief: as §1
Mus musculus [20] = assay: Antinociceptive activity in CD1 mouse model of mechanical nociception assessed as effect on struggle response latency at 8 mg/kg, sc administered 30 mins before behavioral evaluation by paw pressure test; format: functional, organism-based; method in brief: as §3
Mus musculus [21] = assay: Antinociceptive activity in CD1 mouse model of mechanical nociception assessed as effect on struggle response latency at 4 mg/kg, sc administered 30 mins before behavioral evaluation by paw pressure test; format: functional, organism-based
Method in brief: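 Female CD1 mice (25–30 g). Paw pressure test: a blunt cone applied 450 g to the dorsal hindpaw until a struggle response; latency (s) recorded. Each hindpaw was tested twice, alternately, at 1 min intervals. Morphine or HPMC vehicle was given s.c. 30 min before testing. Values are the mean ± SEM of both hindpaws from 6–8 animals; one-way ANOVA with Bonferroni test.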

Mus musculus [22] = assay: Antinociceptive activity in CD1 mouse model of mechanical nociception assessed as increase in morphine-induced struggle response latency at 32 mg/kg, sc administered 30 mins before behavioral evaluation co-treated with 32 mg/kg, sc prototypical sigma1 receptor agonist PRE-084 administered 5 min before injection of morphine by paw pressure test; format: functional, organism-based; method in brief: as §3
Mus musculus [23] = assay: Antinociceptive activity in CD1 mouse model of mechanical nociception assessed as effect on struggle response latency at 16 to 32 mg/kg, sc administered 30 mins before behavioral evaluation by paw pressure test; format: functional, organism-based; method in brief: as §3
Mus musculus [24] = assay: Antinociceptive activity in CD1 mouse model of mechanical nociception assessed as increase in morphine-induced struggle response latency at 12 to 16 mg/kg, sc administered 30 mins before behavioral evaluation by paw pressure test; format: functional, organism-based; method in brief: as §3
Mus musculus [25] = assay: Antinociceptive activity in CD1 mouse model of mechanical nociception assessed as effect on struggle response latency at 32 mg/kg, sc administered 30 mins before behavioral evaluation by paw pressure test; format: functional, organism-based; method in brief: as §3
Mus musculus [26] = assay: Antinociceptive activity in sc dosed CD1 mouse model of mechanical nociception assessed as increase in morphine-induced struggle response latency administered 30 mins before behavioral evaluation by paw pressure test; format: functional, organism-based; method in brief: as §3

Chain of D(2) dopamine receptor (P61169 whole entry): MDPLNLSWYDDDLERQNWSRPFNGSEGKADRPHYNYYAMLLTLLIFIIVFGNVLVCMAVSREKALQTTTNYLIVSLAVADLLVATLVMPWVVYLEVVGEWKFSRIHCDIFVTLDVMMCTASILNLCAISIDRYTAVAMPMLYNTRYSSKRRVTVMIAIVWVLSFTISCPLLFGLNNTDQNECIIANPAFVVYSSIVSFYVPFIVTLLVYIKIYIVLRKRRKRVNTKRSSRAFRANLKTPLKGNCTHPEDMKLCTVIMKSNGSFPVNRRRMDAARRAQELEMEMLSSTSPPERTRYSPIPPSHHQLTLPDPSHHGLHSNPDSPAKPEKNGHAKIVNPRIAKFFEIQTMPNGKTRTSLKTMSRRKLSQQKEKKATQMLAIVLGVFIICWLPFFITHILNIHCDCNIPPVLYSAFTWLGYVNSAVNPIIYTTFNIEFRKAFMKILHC
Chain of Sigma non-opioid intracellular receptor 1 (Q60492 whole entry): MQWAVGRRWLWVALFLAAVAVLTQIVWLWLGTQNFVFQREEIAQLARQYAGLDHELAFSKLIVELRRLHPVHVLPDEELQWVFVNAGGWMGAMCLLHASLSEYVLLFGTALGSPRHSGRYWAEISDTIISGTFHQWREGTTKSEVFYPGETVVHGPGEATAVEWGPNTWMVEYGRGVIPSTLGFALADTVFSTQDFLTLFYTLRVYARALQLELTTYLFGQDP
Chain of D(1A) dopamine receptor (P18901 whole entry): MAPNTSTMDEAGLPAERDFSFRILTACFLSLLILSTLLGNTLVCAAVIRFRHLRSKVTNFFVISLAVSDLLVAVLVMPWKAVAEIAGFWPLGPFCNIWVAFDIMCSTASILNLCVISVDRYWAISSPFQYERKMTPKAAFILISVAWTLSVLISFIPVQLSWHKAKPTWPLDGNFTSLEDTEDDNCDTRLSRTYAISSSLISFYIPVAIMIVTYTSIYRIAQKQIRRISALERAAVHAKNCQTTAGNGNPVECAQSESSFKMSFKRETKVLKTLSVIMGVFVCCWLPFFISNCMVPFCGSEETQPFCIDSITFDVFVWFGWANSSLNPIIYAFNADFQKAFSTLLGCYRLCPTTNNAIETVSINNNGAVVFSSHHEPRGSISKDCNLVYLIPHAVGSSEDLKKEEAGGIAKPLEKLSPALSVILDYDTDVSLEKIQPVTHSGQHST
Chain of D(3) dopamine receptor (Rattus norvegicus) (P19020 whole entry): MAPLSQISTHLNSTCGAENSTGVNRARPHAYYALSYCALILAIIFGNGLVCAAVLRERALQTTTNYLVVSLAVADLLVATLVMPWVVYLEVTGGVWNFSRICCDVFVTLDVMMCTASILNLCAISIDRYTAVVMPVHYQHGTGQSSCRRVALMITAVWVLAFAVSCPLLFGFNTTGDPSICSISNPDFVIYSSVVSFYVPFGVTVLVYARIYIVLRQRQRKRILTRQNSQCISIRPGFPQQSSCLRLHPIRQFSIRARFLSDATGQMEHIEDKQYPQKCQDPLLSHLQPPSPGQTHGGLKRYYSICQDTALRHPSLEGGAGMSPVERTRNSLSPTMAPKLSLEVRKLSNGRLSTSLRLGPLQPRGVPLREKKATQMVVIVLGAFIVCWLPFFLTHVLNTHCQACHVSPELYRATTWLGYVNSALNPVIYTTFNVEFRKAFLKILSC
Chain of 5-hydroxytryptamine receptor 2A (Rattus norvegicus) (P14842 whole entry): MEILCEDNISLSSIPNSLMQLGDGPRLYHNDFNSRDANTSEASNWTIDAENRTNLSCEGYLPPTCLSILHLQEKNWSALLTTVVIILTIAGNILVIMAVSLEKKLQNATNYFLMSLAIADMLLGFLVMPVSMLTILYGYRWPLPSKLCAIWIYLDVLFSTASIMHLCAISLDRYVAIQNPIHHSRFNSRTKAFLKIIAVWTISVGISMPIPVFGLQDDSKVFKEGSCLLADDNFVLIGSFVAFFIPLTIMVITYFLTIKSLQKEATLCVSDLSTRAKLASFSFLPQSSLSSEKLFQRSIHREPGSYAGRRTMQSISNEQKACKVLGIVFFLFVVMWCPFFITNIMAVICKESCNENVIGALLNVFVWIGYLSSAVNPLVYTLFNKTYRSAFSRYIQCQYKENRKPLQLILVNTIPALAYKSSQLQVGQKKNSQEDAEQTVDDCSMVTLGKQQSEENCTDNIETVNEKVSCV

Compound	Ratio Ki (Cavia porcellus)	Ki [1]	Ki [2]	further results
CCCOC(=O)[C@]1(c2ccccc2)C[C@@H]1CN1CCC(O)(c2ccc(Cl)cc2)CC1	10.4	14 nM	146 nM	–
COC(=O)[C@@]1(c2ccccc2)C[C@@H]1CN1CCC(O)(c2ccc(Cl)cc2)CC1	1.1	129 nM	142 nM	Ki (D(2) dopamine receptor): 4970 nM; Ki (D(1A) dopamine receptor): > 10000 nM
CC(C)OC(=O)[C@@]1(c2ccccc2)C[C@@H]1CN1CCC(O)(c2ccc(Cl)cc2)CC1	> 250	7 nM	1840 nM	half-life [3]: 65.2 h; solubility [4]: 3100 µg/mL (≈ 7.24 mM); Activity [5]: inactive; Activity (Homo sapiens): inactive; half-life [6]: 91 h; half-life [7]: 0.38 h; K (Plasma [8]): 0.01 h⁻¹; half-life [9]: 1.14 h; K (Plasma [10]): 3.26 h⁻¹; Activity (Mus musculus [11]): inactive; Activity [12]: inactive; Activity [13]: inactive; half-life [14]: 83.6 h; Activity (Mus musculus [15]): Active; K [16]: 0.009 h⁻¹; K [17]: 0.009 h⁻¹; Activity [18]: inactive; K (Plasma [19]): 0.51 h⁻¹
CCCOC(=O)[C@]1(c2ccccc2)C[C@H]1CN1CCC(O)(c2ccc(Cl)cc2)CC1	6.1	12 nM	73 nM	–
CN1CCN(CCc2ccc(Cl)c(Cl)c2)CC1	–	–	–	Activity (Mus musculus [20]): Active
CCOC(=O)[C@@]1(c2ccccc2)C[C@@H]1CN1CCC(O)(c2ccc(Cl)cc2)CC1	25	52 nM	1300 nM	–
CN1CC[C@]23c4c5ccc(O)c4O[C@H]2[C@@H](O)C=C[C@H]3[C@H]1C5	–	–	–	Activity (Mus musculus [21]): inactive
CCOC(=O)[C@]1(c2ccccc2)C[C@@H]1CN1CCC(O)(c2ccc(Cl)cc2)CC1	42.2	1.35 nM	57 nM	–
CCCN1CCC=C(c2cc(-c3ccc(C)cc3)no2)C1	–	4.3 nM	–	–
CC(C)OC(=O)[C@]1(c2ccccc2)C[C@@H]1CN1CCC(O)(c2ccc(Cl)cc2)CC1	10.5	20 nM	209 nM	Activity (Mus musculus [22]): inactive; Activity (Mus musculus [23]): inactive
CCOC(=O)[C@]1(c2ccccc2)C[C@H]1CN1CCC(O)(c2ccc(Cl)cc2)CC1	2.4	45 nM	107 nM	–
CCOC(=O)[C@@]1(c2ccccc2)C[C@H]1CN1CCC(O)(c2ccc(Cl)cc2)CC1	20.4	45 nM	918 nM	–
COC(=O)[C@]1(c2ccccc2)C[C@H]1CN1CCC(O)(c2ccc(Cl)cc2)CC1	3.6	11 nM	40 nM	Ki (D(2) dopamine receptor): 5620 nM; Ki (D(1A) dopamine receptor): > 10000 nM
COC(=O)C1(c2ccccc2)CC1CN1CCC(O)(c2ccc(Cl)cc2)CC1 (racemic)	–	14.6 nM	61.1 nM	Ki (D(2) dopamine receptor): 5200 nM; Ki (D(1A) dopamine receptor): > 10000 nM
COC(=O)C1(c2ccccc2)CC1CN1CCC(O)(c2ccc(Cl)cc2)CC1 (single isomer, unassigned; (+)) [listing 1 of 2 here]	–	1.51 nM	21.9 nM	Ki (D(2) dopamine receptor): 3230 nM; Ki (D(1A) dopamine receptor): > 10000 nM
CC(C)OC(=O)[C@@]1(c2ccccc2)C[C@H]1CN1CCC(O)(c2ccc(Cl)cc2)CC1	24.4	67 nM	1640 nM	Activity (Mus musculus [22]): inactive; Activity (Mus musculus [23]): inactive; Activity (Mus musculus [24]): Active; Activity (Mus musculus [11]): Active
COC(=O)C1(c2ccccc2)CC1CN1CCC(O)(c2ccc(Cl)cc2)CC1 (single isomer, unassigned; (+)) [listing 2 of 2 here]	14.5	–	–	–
O=C(O)[C@@]1(c2ccccc2)C[C@@H]1CN1CCC(O)(c2ccc(Cl)cc2)CC1	1.5	445 nM	650 nM	–
O=C(CCCN1CCC(O)(c2ccc(Cl)cc2)CC1)c1ccc(F)cc1 [HALOPERIDOL]	–	–	16 nM	–
CCCOC(=O)[C@@]1(c2ccccc2)C[C@H]1CN1CCC(O)(c2ccc(Cl)cc2)CC1	8.8	33 nM	290 nM	–
CC(C)OC(=O)[C@]1(c2ccccc2)C[C@H]1CN1CCC(O)(c2ccc(Cl)cc2)CC1	5	43 nM	214 nM	Activity (Mus musculus [25]): inactive; Activity (Mus musculus [22]): inactive; Activity (Mus musculus [26]): Dose-dependent effect; Activity (Mus musculus [11]): Active
CCCOC(=O)[C@@]1(c2ccccc2)C[C@@H]1CN1CCC(O)(c2ccc(Cl)cc2)CC1	13.2	13 nM	171 nM	–
COC(=O)C1(c2ccccc2)CC1CN1CCC(O)(c2ccc(Cl)cc2)CC1 (single isomer, unassigned; (-))	–	5.6 nM	23.4 nM	Ki (D(2) dopamine receptor): 378 nM; Ki (D(1A) dopamine receptor): > 10000 nM
